High-throughput results as filed in PubChem.
Sampled rows, rich in hits. Any-hit rate of the full collection: about 3.1%.
ADAM17 inh: ADAM17 inhibitors, primary screen, biochemical, QFRET | inhibition, % at 6.95 µM | Disintegrin and metalloproteinase domain-containing protein 17 (Homo sapiens), P78536 | recombinant ADAM17, EDANS/DABCYL FRET peptide cleavage | 370,000 compounds, 0.83% hits | AID 720648, 2013;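 active = inhibition above the mean of compounds lying between control limits plus 3 SD, set per campaign, cut at about 8.5% in these data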;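 note: 0% = DMSO-only wells as the low control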
Target sequence (P78536 215-824 limits assumed): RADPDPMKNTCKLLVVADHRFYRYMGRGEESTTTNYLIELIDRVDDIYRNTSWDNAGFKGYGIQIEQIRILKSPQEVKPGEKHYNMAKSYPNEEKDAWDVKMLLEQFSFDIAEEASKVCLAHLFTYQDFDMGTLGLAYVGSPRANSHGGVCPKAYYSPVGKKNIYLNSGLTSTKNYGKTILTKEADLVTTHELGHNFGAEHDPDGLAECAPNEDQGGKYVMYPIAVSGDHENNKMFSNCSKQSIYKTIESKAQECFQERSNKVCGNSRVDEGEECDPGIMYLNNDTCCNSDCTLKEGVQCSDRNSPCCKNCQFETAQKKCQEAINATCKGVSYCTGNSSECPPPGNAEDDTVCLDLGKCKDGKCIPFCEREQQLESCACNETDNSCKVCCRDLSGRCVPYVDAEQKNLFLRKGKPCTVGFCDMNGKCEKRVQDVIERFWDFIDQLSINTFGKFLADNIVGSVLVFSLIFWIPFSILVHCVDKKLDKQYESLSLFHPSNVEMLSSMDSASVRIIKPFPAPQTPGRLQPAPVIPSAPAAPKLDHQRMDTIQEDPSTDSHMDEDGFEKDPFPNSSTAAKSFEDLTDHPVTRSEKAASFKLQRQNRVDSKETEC
Hep lipid drop: inhibitors of hepatocyte lipid droplet formation, primary screen, imaging, high-throughput imaging, BODIPY stain. AML12 mouse hepatocytes, oleate lipid droplets. inhibition, % at 6.5 µM. 240,000 compounds, 0.4% hits;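 active = lipid droplet intensity inhibited by at least 50%, with more than 500 cells counted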
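Test system: AML12 hepatocytes (mouse); reagent: oleate loading, 100 µM; dosing: one dose, 6.5 µM compound; incubation: overnight exposure; signal: fluorescence imaging, 20x objective, two fields per well; read-out basis: % inhibition of corrected integrated BODIPY droplet signal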
MPTP block: mitochondrial permeability transition pore inhibitors, primary screen, biochemical, isolated mouse mitochondria, absorbance; Ca2+ swelling absorbance, 30 min; inhibition, % at 10 µM; 360,000 compounds, 1.4% hits; AID 602449, 2012;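 active = inhibition of 50% or more, scaled per plate between neutral and stimulator controls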;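 note: 0% = DMSO wells given calcium and 100% = 1 mM EGTA wells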
V-ATPase pH: regulators of yeast V-ATPase proton pumping, primary screen, pHLuorin cytosolic pH fluorescence; S. cerevisiae; response, % at 10 µM; 350,000 compounds, 0.37% hits; in the data active = response mostly above about 7.3%, no sharp cut-off; inactive = mostly below about 5.4%; note: actives read high
ADAM10 inh: human ADAM10 inhibitors, primary screen, biochemical, QFRET, HTS; AID 720582, 2013; Disintegrin and metalloproteinase domain-containing protein 10 (Homo sapiens), O14672; 370,000 compounds, 0.62% hits; recombinant ADAM10, EDANS/DABCYL FRET peptide cleavage, 3 h; inhibition, % at 7 µM;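 active = inhibition above a per-campaign cutoff equal to the mean of compounds falling between control-based bounds plus 3 SD, cut at about 20% in these data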;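 note: 0% = DMSO wells while the 100% control is not disclosed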
aDG glyco up: activators of alpha-DG glycosylation, primary screen, uHTS, Pro5-aDG cells, AlphaScreen. alpha-DG glycosylation AlphaScreen (IIH6); 0% Pro5, 100% B10-LARGE cell signal. activation, % at 10 µM. 360,000 compounds, 0.22% hits;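 active = activation of at least 8% versus controls, or a plate z-score of at least 8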;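 note: Pro5 are CHO cells carrying HIG-tagged alpha-DG that lacks glycosylation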
ADAM10 ctr: ADAM10 inhibitors, counter-screen for ADAM17 exosite inhibitor project, biochemical, FRET, human ADAM10; shares compounds with ADAM17 inh; recombinant ADAM10, EDANS/DABCYL FRET peptide cleavage, 3 h; inhibition, % at 6.95 µM; 2,900 compounds, 47% hits;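 active = mean inhibition over the triplicate runs exceeds the activity threshold set in the earlier primary screen, cut at about 20% in these data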;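 note: 0% = DMSO wells and 100% = marimastat wells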
ADAM17 confirm: ADAM17 inhibitors, hit retest, confirmation, biochemical, QFRET peptide cleavage; AID 743257, 2014; 2,900 compounds, 65% hits; shares compounds with ADAM17 inh; recombinant ADAM17, EDANS/DABCYL QFRET peptide cleavage; inhibition, % at 6.95 µM;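 active = mean inhibition across replicates above the hit cutoff set in the primary screen, cut at about 8.5% in these data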;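 note: 0% = DMSO wells and 100% = marimastat wells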
An asterisk follows results filed as active; nt = not tested or not shown.

SMILES	ADAM17 inh	Hep lipid drop	MPTP block	V-ATPase pH	ADAM10 inh	aDG glyco up	ADAM10 ctr	ADAM17 confirm
O=C(O)/C=C/C(=O)Nc1ccc(Oc2ccccc2)cc1	0.4	14.5	0.9	1.1	-0.7	0.1	nt	nt
CC(C)Oc1ccc(Oc2ccc(C#C[C@H](C)N3C(=O)c4ccccc4C3=O)cc2)cn1	-3.4	nt	nt	nt	0.5	nt	nt	nt
Cn1nc(C(=O)N2CCN(c3cccc(Cl)c3)CC2)c2c1-c1ccccc1S(=O)(=O)C2	0.8	-0.2	-1.6	0.6	-1.4	0.1	nt	nt
O=C(NC1CCCCC1)O[C@H]1CC[C@@]23CCCN2C(=O)CCC[C@H]3C1	0.2	nt	nt	nt	3.9	nt	nt	nt
CCn1ccnc1CN(C)Cc1cn(-c2cccc(C)c2)nc1-c1cccc(F)c1	4.6	15.8	1.4	-1.1	18.7	0.1	nt	nt
CC1(C)Cc2ccccc2C(/C(C#N)=N/O)=N1	-0.4	-7.5	-1.8	0.5	3.8	0.1	nt	nt
O=C(NCC1CCN(C(=O)C(=O)c2cccs2)CC1)c1ccc2c(c1)CCO2	-4.8	nt	nt	nt	-1.8	nt	nt	nt
COc1ccc(S(=O)(=O)N2CCCCC2)cc1NC(=O)Cc1c[nH]c2ccccc12	1.5	-46.6	0.2	-0.3	8.7	-0.2	nt	nt
O=C(Nc1nnc(S(=O)(=O)N2CCCCC2)s1)c1ccc(Cl)cc1	-0.2	5.0	26.9	-1.3	-8.1	0.1	nt	nt
COc1cc(/C=N/NC(=O)c2cc(-c3ccccc3OC(C)C)nc3ccccc23)ccc1O	10.7*	-4.6	-0.1	-2.7	17.5	-0.2	17.1	15.1*
C=CCN1C(=O)[C@@H](CC(=O)NCc2ccc(OC)c(OC)c2)[C@]2(C(=O)OCC)CCCCC/C=C/12	-2.7	nt	nt	nt	-2.1	nt	nt	nt
CC1(C(=O)NS(=O)(=O)Cc2cccc(Cl)c2)CCN1C(=O)C1(c2ccc(Cl)cc2)CC1 (stereo unspecified)	0.7	nt	1.0	nt	5.9	-0.3	nt	nt
Cc1ccc(NCCC(=O)c2cccc([N+](=O)[O-])c2)c(C)c1	-0.9	-3.7	-0.4	-2.6	4.0	0.6	nt	nt
COC(=O)c1cccc(N(C(=O)CNC(=O)c2ccco2)C(C(=O)NC2CCCC2)c2ccco2)c1 (stereo unspecified)	8.8*	nt	-0.1	4.1	3.0	0.5	-2.7	2.1
CCN(CC)C(=O)c1nc[nH]c1C(=O)N(CC)CC	9.2*	nt	3.4	-1.6	8.7	-0.2	5.6	3.7
CCOC(=O)[C@@]12CN(C(=O)OC(C)(C)C)CC=C1N(Cc1ccc(OC)cc1)C(=O)[C@H]2CC(=O)N1CCN(C(=O)c2ccco2)CC1	0.6	nt	nt	nt	-0.2	nt	nt	nt
C=CCN1C(=O)[C@H](CC(=O)N2CCCCC2)[C@@]2(C(=O)OCC)CCCC=C12	-5.2	nt	nt	nt	-0.9	nt	nt	nt
COc1ccc(C(=O)CC(=O)Nc2ccc([N+](=O)[O-])cc2)cc1	9.5*	nt	2.7	5.5	16.2	0.0	25.3*	11.6*
COc1ccccc1NS(=O)(=O)c1ccc(Cl)c(NC(=S)NC(=O)C2CCCC2)c1	9.9*	3.7	12.4	-0.5	12.9	0.0	38.0*	16.7*
COc1ccc(NC(=O)CN2CCCC2c2cccs2)cc1S(=O)(=O)N1CCCCC1 (stereo unspecified)	9.5*	nt	1.3	0.2	18.1	0.0	3.4	1.5
COc1ccc(Cn2ccc3ccc(-c4ccc5ccn(C(=O)c6ccc(C)cc6)c5c4)cc32)cc1	-7.0	nt	nt	nt	-28.6	nt	nt	nt
COc1ccc(C2CC(=O)c3c(O)cc(O)cc3O2)c(CC=C(C)C)c1OC (stereo unspecified)	13.8*	nt	1.9	1.4	17.1	0.0	25.2*	14.4*
C#CCNC(=O)C[C@@H]1C(=O)N(CC=C)C2=CCCCC[C@]21C(=O)OC	-0.3	nt	nt	nt	-4.4	nt	nt	nt
CC(=O)Nc1ccc(-c2ccnc3c2CC(C)(C(=O)Nc2ccccc2)O3)cc1 (stereo unspecified)	-1.1	nt	1.6	nt	-5.8	0.1	nt	nt
O=C(Nc1cccc(O)c1)c1ccc(S(=O)(=O)N2CCCCCC2)cc1	10.2*	8.0	0.5	0.4	9.7	0.0	11.5	7.5
SMILES	ADAM17 inh	Hep lipid drop	MPTP block	V-ATPase pH	ADAM10 inh	aDG glyco up	ADAM10 ctr	ADAM17 confirm
O=C(Nc1cccc(Oc2ccccc2)c1)C1Cc2c(-c3cccc(F)c3)ccnc2O1 (stereo unspecified)	14.7*	nt	0.0	nt	15.3	-0.1	15.2	10.9*
CN1/C(=C/C(=O)C2CCC2)Sc2ccccc21	11.6*	nt	-1.2	1.3	13.7	0.4	7.5	8.2
COc1ccc(S(=O)(=O)N(C)C[C@H]2Oc3ccc(NS(=O)(=O)c4ccccc4)cc3CC(=O)N([C@H](C)CO)C[C@@H]2C)cc1	13.4*	nt	-0.8	0.7	14.8	-0.4	-4.6	-2.4
O=C(COc1ccccc1)NC1=NCCS1	-3.2	3.8	0.9	0.8	1.2	0.1	nt	nt
O=S(=O)(Nc1nc2ccccc2nc1Nc1ccc2c(c1)OCO2)c1ccccc1	-0.7	-4.6	40.7	-2.1	0.9	0.1	nt	nt
CCN(c1ccc(NC(=O)COC(=O)C2CCN(c3ccc(C(F)(F)F)cn3)CC2)cc1)C(C)C	8.9*	nt	1.1	-4.2	11.2	0.0	36.6*	17.9*
Cc1ccc(S(=O)(=O)N2CCCCC2)cc1NC(=O)CNc1ccc(C(F)(F)F)cc1	9.4*	nt	2.0	-0.8	17.5	0.2	16.5	11.5*
CCn1c(COc2ccc(C)cc2)nnc1SCC(=O)Nc1ccc(Oc2ccccc2)cc1	-1.3	nt	nt	nt	-1.5	nt	nt	nt
CN(c1ccc(OCc2ccc([N+](=O)[O-])cc2)cc1)S(=O)(=O)c1ccccc1	9.3*	-44.4	2.1	-2.5	14.8	-0.1	17.4	13.1*
CN(Cc1ccccc1)C(=O)c1ccc(NC(=O)Cc2ccc(NC(=O)C3CCCN(C(=O)C4CCCCC4)C3)cc2)cc1 (stereo unspecified)	10.2*	nt	8.2	-0.2	14.7	0.0	14.2	4.7
N#CCSc1nnc(COc2ccccc2)n1-c1ccccc1	10.8*	4.9	1.4	0.0	16.0	0.0	-4.4	-2.1
O=C(COC(=O)C1CCN(S(=O)(=O)c2ccc3c(c2)OCCO3)CC1)Nc1ccc(C(F)(F)F)cc1	8.7*	-1.1	2.8	1.3	13.0	1.1	12.9	10.7*
O=C(CNCc1ccccc1)Nc1ccc(F)cc1	-4.0	9.4	2.4	-3.1	14.7	-0.1	nt	nt
CCO[C@@H]1OC(C(=O)N2CCN(Cc3ccccc3)CC2)=C[C@H](c2ccc(Br)cc2)[C@H]1CCCO	10.2*	7.2	-1.3	-2.2	18.8	0.3	4.4	7.4
